{"data": "Experimental data gathered from unrelated publications", "GIPR": "Gastric inhibitory polypeptide receptor (GIPR, Homo sapiens, UniProt P48546)", "SLC22A11": "Solute carrier family 22 member 11 (SLC22A11, Homo sapiens, UniProt Q9NSA0)"}
{"Compound": "c1cncc([C@@H]2CCCN2)c1", "target": "5-hydroxytryptamine receptor 3A (HTR3A, Homo sapiens, UniProt P46098)", "read-out": "ligand displacement", "method": "radioligand", "tested at": "50 µM", "quantity": "inhibition", "result": "-3.09%"}
{"Compound": "CC[C@H](C)[C@H](NC(=O)[C@H](CO)NC(=O)[C@H](Cc1ccc(O)cc1)NC(=O)[C@H](CC(=O)O)NC(=O)[C@H](CO)NC(=O)[C@@H](NC(=O)[C@H](Cc1ccccc1)NC(=O)[C@@H](NC(=O)CNC(=O)[C@H](CCC(=O)O)NC(=O)CCNC(=O)C1(c2ccc(Cl)cc2)CCOCC1)[C@@H](C)O)[C@@H](C)CC)C(=O)N[C@@H](C)C(=O)N[C@@H](CCSC)C(=O)N[C@@H](CC(=O)O)C(=O)N[C@@H](CCCCN)C(=O)N[C@H](C(=O)N[C@@H](Cc1c[nH]cn1)C(=O)N[C@@H](CCC(N)=O)C(=O)N[C@@H](CCC(N)=O)C(=O)N[C@@H](CC(=O)O)C(=O)N[C@@H](Cc1ccccc1)C(=O)N[C@H](C(=O)N[C@@H](CC(N)=O)C(=O)N[C@@H](Cc1c[nH]c2ccccc12)C(=O)N[C@@H](CC(C)C)C(=O)N[C@@H](CC(C)C)C(=O)N[C@@H](C)C(=O)N[C@@H](CCC(N)=O)C(=O)NCC(=O)N1CCC[C@H]1C(=O)N[C@@H](CO)C(=O)N[C@@H](CO)C(=O)NCC(=O)N[C@@H](C)C(=O)N1CCC[C@H]1C(=O)N1CCC[C@H]1C(=O)N1CCC[C@H]1C(=O)N[C@@H](CO)C(=O)N[C@@H](CCCCN)C(N)=O)C(C)C)[C@@H](C)CC", "target": "GIPR", "read-out": "β-arrestin recruitment", "action": "agonist", "quantity": "Emax", "result": "14%"}
{"Compound": "CCCCCCCCCc1ccc(OCCOCCOCCOCCOCCOCCOCCOCCOCCO)cc1", "target": "SLC22A11", "read-out": "transporter uptake", "action": "inhibitor", "tested at": "25 µM", "quantity": "inhibition", "result": "79.9%"}
{"Compound": "CN1CCC[C@H]1c1cccnc1", "target": "Delta-type opioid receptor (OPRD1, Homo sapiens, UniProt P41143)", "read-out": "ligand displacement", "tested at": "50 µM", "quantity": "inhibition", "result": "-7.8%"}
{"Compound": "CC(C)CC(=O)OC[C@H]1O[C@@](C#N)(c2ccc3c(N)ncnn23)[C@H](O)[C@@H]1O", "target": "Alpha-2A adrenergic receptor (ADRA2A, Homo sapiens, UniProt P08913)", "read-out": "cell-free assay", "tested at": "20 µM", "quantity": "inhibition", "result": "6%"}
{"Compound": "Cn1c(=O)c2[nH]cnc2n(C)c1=O", "target": "SLC22A11", "read-out": "transporter uptake", "action": "inhibitor", "tested at": "25 µM", "quantity": "inhibition", "result": "81.6%"}
{"Compound": "[2H]c1c([2H])c([C@]2([2H])CCCN2C(=O)C(C)(C)Oc2ccc3cn[nH]c3c2)c([2H])c([2H])c1C([2H])([2H])[2H]", "target": "Receptor tyrosine-protein kinase erbB-2 (ERBB2, Homo sapiens, UniProt P04626)", "read-out": "binding", "method": "competition with immobilised ligand", "tested at": "1 µM", "quantity": "remaining binding", "result": "83%"}
{"Compound": "CC[C@H](C)[C@H](NC(=O)[C@H](CO)NC(=O)[C@H](Cc1ccc(O)cc1)NC(=O)[C@H](CC(=O)O)NC(=O)[C@H](CO)NC(=O)[C@@H](NC(=O)[C@H](Cc1ccccc1)NC(=O)[C@@H](NC(=O)CNC(=O)[C@H](CCC(=O)O)NC(=O)[C@@H](C)NC(=O)[C@@H](N)Cc1ccc(O)cc1)[C@@H](C)O)[C@@H](C)CC)C(=O)N[C@@H](C)C(=O)N[C@@H](CCSC)C(=O)N[C@@H](CC(=O)O)C(=O)N[C@@H](CCCCN)C(=O)N[C@H](C(=O)N[C@@H](Cc1c[nH]cn1)C(=O)N[C@@H](CCC(N)=O)C(=O)N[C@@H](CCC(N)=O)C(=O)N[C@@H](CC(=O)O)C(=O)N[C@@H](Cc1ccccc1)C(=O)N[C@H](C(=O)N[C@@H](CC(N)=O)C(=O)N[C@@H](Cc1c[nH]c2ccccc12)C(=O)N[C@@H](CC(C)C)C(=O)N[C@@H](CC(C)C)C(=O)N[C@@H](C)C(=O)N[C@@H](CCC(N)=O)C(=O)NCC(=O)N1CCC[C@H]1C(=O)N[C@@H](CO)C(=O)N[C@@H](CO)C(=O)NCC(=O)N[C@@H](C)C(=O)N1CCC[C@H]1C(=O)N1CCC[C@H]1C(=O)N1CCC[C@H]1C(=O)N[C@@H](CO)C(=O)N[C@@H](CCCCN)C(N)=O)C(C)C)[C@@H](C)CC", "target": "GIPR", "read-out": "β-arrestin recruitment", "action": "agonist", "quantity": "Emax", "result": "103%"}
